TNF necrop inh: TNF-alpha cell death inhibition in Jurkat FADD-/- cells | Jurkat FADD-/- TNF necroptosis rescue, ATP luminescence, 24 h; 0 = TNF only, 100 = no-TNF cells | activation (protection from cell death), % at 10 µM | actives 0.068% (n = 220,000);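 active = activation, meaning protection from cell death, of at least 50% relative to plate controls; inactive = activation below 50%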;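 note: necroptosis triggered by 40 ng/mL TNF-alpha added together with compound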
PfM18AAP inh: blocks P. falciparum M18 aspartyl aminopeptidase. recombinant PfM18AAP, H-Glu-NHMec fluorogenic cleavage. inhibition, % at 7.35 µM. actives 1.2% (n = 290,000). AID 1822;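 active = inhibition above the campaign mean inhibition over all tested compounds plus 3 SD, cut at about 28% in these data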;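 note: 0% = plate median of test compound wells and 100% = 2 mM ZnCl2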
L929 necroptosis: blocks zVAD induced death of L929 cells. viability rescue, % at 10 µM. AID 1377. actives 0.38% (n = 220,000). L929 zVAD necroptosis rescue, ATP luminescence, 24 h; with zVAD 60 µM;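 active = activation, scaled between plate controls, above about 75%, limit read from the data; inactive = activation under that limit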;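 note: 0% = zVAD with DMSO and 100% = DMSO alone without zVAD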
TbHK1 inh: blocks Trypanosoma brucei hexokinase 1 activity | actives 0.11% (n = 220,000) | inhibition, % at 10 µM | AID 1430 | recombinant TbHK1, G6PDH-coupled NADH A340;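 active = inhibition of 50% or more in the single-dose primary screen; inactive = inhibition below 50%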
Lipid droplet: modulators of hepatic lipid droplet formation; AML12 mouse hepatocytes, oleate lipid droplets, BODIPY imaging; inhibition, % at 6.5 µM; actives 0.4% (n = 240,000); AID 1656;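 active = lipid droplet intensity inhibited by at least 50%, with more than 500 cells counted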
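Technique: fluorescence imaging, 20x objective, two fields per well / Assay system: AML12 hepatocytes (mouse) / Measure: % inhibition of lipid droplet signal / Doses: 6.5 µM single-point dosing / Incubation: overnight exposure / Reagent: 100 µM oleic acid challenge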
RBBP9 inh: human RBBP9 hydrolase inhibition; recombinant RBBP9, FP-Rh probe fluorescence polarization; inhibition, % at 7.94 µM; actives 0.2% (n = 220,000); O75884;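 active = inhibition above the campaign mean of all tested compounds plus 3 SD, cut at about 14% in these data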;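 note: plate controls were DMSO wells with RBBP9 for no effect and wells lacking RBBP9 protein for full effect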
Target sequence (O75884 whole entry, looked up): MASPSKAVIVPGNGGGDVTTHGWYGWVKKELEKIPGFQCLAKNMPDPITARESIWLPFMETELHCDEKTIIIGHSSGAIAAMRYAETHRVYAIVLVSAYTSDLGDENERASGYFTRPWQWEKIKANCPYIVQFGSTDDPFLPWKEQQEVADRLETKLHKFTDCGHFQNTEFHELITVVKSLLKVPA
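Assay system: recombinant human RBBP9; Reagent: Serine-hydrolase probe FP-Rh, 375 nM pre-mixing; Doses: 7.94 µM single dose, 0.794% DMSO; Incubation: 30 min then 45 min, 25 °C; Detection: fluorescence polarization (mP), excitation 525 nm, emission 598 nm; Evaluation: percent inhibition from mP, scaled between DMSO and no-protein wells.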
Starred values were filed as active, the others as inactive; · = not tested or not shown. This is a sample that favours compounds with a hit; in the whole collection about 2% have one here.

SMILES	TNF necrop inh	PfM18AAP inh	L929 necroptosis	TbHK1 inh	Lipid droplet	RBBP9 inh
NNc1nc2ccc(Cl)cc2s1	0	10	0	-7	-3	-1
CCOC(=O)c1c(/N=C/C2=C(O)CCCC2=O)sc(C)c1C	0	24	3	-7	5	-2
O=C(NCc1ccco1)c1cc(=O)c2ccccc2o1	1	-9	2	-1	16	-6
COC(=O)/C=C/c1ccc2c(c1)OCO2	0	-3	0	-30	·	-2
Cc1cc(C)c(S(=O)(=O)/N=C2/C=C(Sc3ncn[nH]3)C(=O)c3ccccc32)cc1C	-9	40*	1	38	-2	8
Cc1ccc(Cn2c(=O)sc3ccccc3c2=O)cc1	1	0	0	1	-4	-7
COc1ccc(N2CSC3=C(C#N)C(c4cccc(OC)c4OC)CC(=O)N3C2)cc1 (stereo unspecified)	-1	28*	2	-22	·	0
Cc1ccc(NC(=O)C2COc3ccccc3O2)nc1 (stereo unspecified)	89*	3	1	14	4	-3
COc1ccc(C=O)cc1CN1CCCN(Cc2ccccc2F)S1(=O)=O	·	7	·	·	23	·
O=C(O)c1ccc(/C=N/n2cc(-c3ccccc3)[nH]c2=S)cc1	2	48*	0	-17	0	-11
CCOC(=O)c1ccc(-c2ccc(/C=N/NC(=O)Cc3nnc(N)s3)o2)cc1	1	29*	0	-24	22	0
Cc1cccc(C2NC(c3cccc(C)c3)C(C)C(=O)C2C)c1 (stereo unspecified)	·	-4	·	·	-29	·
CC1CN(S(=O)(=O)c2cccc(C(=O)Nc3ccc(S(=O)(=O)Nc4ncccn4)cc3)c2)CC(C)O1 (stereo unspecified)	1	-11	2	-6	26	-2
COc1cccc(CNC(=O)CCNC(=O)C2CCN(S(=O)(=O)c3ccc(F)cc3)CC2)c1	·	-3	·	·	42	·
C=CCc1cccc(/C=N/n2cnnc2)c1O	0	30*	0	-15	-5	6
Cc1ccccc1N=C(NO)c1nonc1N	-9	29*	-3	1	10	-11
CCc1nnc(N/N=C/c2ccccc2F)n1N	0	62*	2	-11	-2	-2
Oc1ccc(/C=N/NC(=S)Nc2cccnc2)cc1O	2	60*	1	-33	2	-11
CCN1CCc2nc(N)sc2C1	0	44*	2	-3	-2	-2
NCc1cc2c3c(c1)CCCN3CCC2	·	5	·	·	2	·
COc1cc(-c2cc(=O)c3c(O)c(OC)c(OC)c(OC)c3o2)cc(OC)c1OC	-10	·	72	-9	14	·
Cn1nnnc1SCc1ccccc1F	25	2	77*	-1	-1	1
CCOC(=O)c1nc(-c2ccccc2)oc1N1CCOCC1	0	5	4	-10	4	1
Cc1cccc(C(=O)NC(=S)NNC(=O)COc2c(C)cccc2C)c1	1	30*	0	8	12	-2
CCO[C@@H]1OC(C(=O)NCc2ccccc2)=C[C@H](c2csc3ccccc23)[C@H]1CCCO	8	-12	3	-3	-10	-11
SMILES	TNF necrop inh	PfM18AAP inh	L929 necroptosis	TbHK1 inh	Lipid droplet	RBBP9 inh
Cc1ccccc1N1C(=O)CC(Nc2ccc3c(c2)OCO3)C1=O (stereo unspecified)	-1	30*	2	-4	0	4
COc1ccc(N2C(=O)CC(Nc3ccc(N4CCOCC4)cc3)C2=O)c(OC)c1 (stereo unspecified)	-1	28*	1	3	-9	-3
Cc1ccccc1CN(c1ccc(C(=O)Nc2ccccc2C(=O)NCc2ccco2)cc1)S(C)(=O)=O	5	0	0	-18	-11	-18
CCN1/C(=C/c2ccc3cc(C)ccc3[n+]2CC)Sc2ccccc21	-12	49*	9	-4	-155	-3
O=C(Nc1ccccc1NC(=O)c1csnn1)c1csnn1	-1	73*	2	3	-2	-2
CCN1CCN(C(=S)c2ccc(SC)cc2)CC1	2	31*	0	-1	2	-2
CNC(=S)NNc1nncc2ccccc12	-1	30*	5	-19	-17	-1
O=C(NCCCN1CCOCC1)c1sc2cc(Cl)ccc2c1Cl	6	6	61	-4	-12	-8
O=C(CN1CCOCC1)Nc1ccc(Oc2ccccc2)cc1	-1	-5	0	2	-4	-5
COC(=O)c1sc2cc(=O)n(-c3cccc(C(F)(F)F)c3)nc2c1O	0	31*	0	-9	·	9
O=C(CSCc1ccc([N+](=O)[O-])cc1)NC1CCCCCC1	63*	-1	2	-2	1	-5
S=C(NCCOCCOCCNC(=S)Nc1ccccc1)Nc1ccccc1	-1	28*	0	-4	-1	-2
COC(=O)c1cc(OC)c(OC)cc1N=CC1=C(O)CC(C)(C)CC1=O	-6	-5	0	-14	·	-3
COC(=O)c1cc(S(=O)(=O)N(C)C2CCCCC2)c[nH]1	·	3	·	·	-3	·
Cc1cccc(C)c1OCc1nnc(SCC(=O)Nc2nccs2)o1	2	28*	0	1	·	3
Cc1cc(C)c(S(=O)(=O)N2CCCC(C(=O)NC3CCCC3)C2)c(C)c1 (stereo unspecified)	·	-6	·	·	7	·
COc1ccc(N(C)C(=O)c2ccc(NC(=O)CCS(=O)(=O)c3cccs3)cc2)cc1	·	4	·	·	-5	·
COc1ccc2nc(NC(=O)CCn3cccc3)sc2c1	6	-6	92*	-1	·	-10
O=C(O)c1ccc(N/N=C/c2ccc(-c3ccc(Br)cc3)o2)cc1	·	7	·	·	37	·
Cc1ccc(NC(=O)N2CCCC2C(=O)Nc2ccc(-n3cnnn3)c(C)c2)cc1 (stereo unspecified)	-1	-3	-1	-2	12	-5
O=C(CCC(=O)c1ccc(Br)cc1)Nc1cccc(C(F)(F)F)c1	-2	-8	91*	21	·	-9
CCN(CC)c1ccc2cc(-c3nc4ccccc4n3C)c(=O)oc2c1	-10	-3	-1	-4	·	-10
Nc1ccc(Oc2ncccn2)cc1	·	28*	·	·	·	·
Nc1cc(Cl)ccc1Oc1ccccc1	0	-5	1	40	·	-4
CCOC(=O)C1=C(C)NC(=S)NC1c1ccc(OCC(=O)N2CCCCCC2)c(OC)c1 (stereo unspecified)	·	2	·	·	-3	·
S=c1[nH]c(-c2ccccc2)cn1/N=C/c1ccc(Br)cc1	-2	19	-2	-4	-1	-9
CC(=O)c1ccc(N2CCC(C)CC2)c(F)c1	-2	0	1	-4	-10	0
COc1ccc2ncn(-c3ccccc3)c2c1	-3	1	88*	6	·	-9
C=CCN(CC=C)C(=S)Nc1ccccc1	-1	2	0	3	·	-6
